# From PubChem BioAssay
# This is a sample that favours compounds with a hit; in the whole collection about 4.1% have one here.
# hERG protect = shields human hERG channel from block by proarrhythmic agents; CHO-hERG, FluxOR thallium flux, dofetilide IC70 present; activation (rescue from dofetilide block), less the hit threshold, % at 10 µM; hit rate 0.51% among 310,000; AID 1511;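 active means activation above the mean of controls blocked by dofetilide plus 5 SD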;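 further: thallium influx through hERG after potassium depolarization seen as dye fluorescence rise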
# KCNQ1 inh = blocks the human KCNQ1 potassium channel; B-score at 10 µM; P51787; hit rate 1.3% among 310,000; CHO-K1 KCNQ1, FluxOR thallium flux fluorescence; active compounds read high;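 active means compounds whose thallium flux B-score, printed positive for inhibition, exceeds three library SD while starting fluorescence stays within three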;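 further: channel opened by potassium depolarization with thallium stimulus after 20 min compound exposure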
# KCNK9 block = inhibitors of human KCNK9 two-pore domain potassium channel | B-score at 10 µM | Q9NPC2 | HEK293 KCNK9, FluxOR thallium flux fluorescence; active compounds read low | hit rate 1.2% among 310,000;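 active means ratio B-score over 3 SD below the library mean, with starting fluorescence within 5 SD of its mean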;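 further: negative B-score means less thallium flux so channel inhibition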
# Target sequence (Q9NPC2 whole entry, looked up, the tested form may be a part): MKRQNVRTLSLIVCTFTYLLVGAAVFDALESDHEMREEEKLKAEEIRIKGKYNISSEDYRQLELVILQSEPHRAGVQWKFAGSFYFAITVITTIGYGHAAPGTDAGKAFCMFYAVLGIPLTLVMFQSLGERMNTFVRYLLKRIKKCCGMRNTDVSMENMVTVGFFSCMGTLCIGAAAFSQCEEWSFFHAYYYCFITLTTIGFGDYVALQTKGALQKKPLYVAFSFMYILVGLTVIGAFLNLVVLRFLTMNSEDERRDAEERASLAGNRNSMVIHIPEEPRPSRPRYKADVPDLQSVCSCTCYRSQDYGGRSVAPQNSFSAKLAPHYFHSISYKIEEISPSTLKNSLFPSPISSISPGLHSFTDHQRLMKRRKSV
# KCNK3 block = human KCNK3 channel inhibition, primary screen | O14649 | AID 602410 | CHO-KCNK3 thallium flux, FluxOR fluorescence; active compounds read low | hit rate 0.84% among 340,000 | B-score at 10 µM;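 active means B-score under library mean minus 4 SD, starting fluorescence ratio at most library mean plus 5 SD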;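 further: more negative B-score means stronger inhibition of thallium flux through KCNK3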
# Target sequence (O14649 whole entry, looked up): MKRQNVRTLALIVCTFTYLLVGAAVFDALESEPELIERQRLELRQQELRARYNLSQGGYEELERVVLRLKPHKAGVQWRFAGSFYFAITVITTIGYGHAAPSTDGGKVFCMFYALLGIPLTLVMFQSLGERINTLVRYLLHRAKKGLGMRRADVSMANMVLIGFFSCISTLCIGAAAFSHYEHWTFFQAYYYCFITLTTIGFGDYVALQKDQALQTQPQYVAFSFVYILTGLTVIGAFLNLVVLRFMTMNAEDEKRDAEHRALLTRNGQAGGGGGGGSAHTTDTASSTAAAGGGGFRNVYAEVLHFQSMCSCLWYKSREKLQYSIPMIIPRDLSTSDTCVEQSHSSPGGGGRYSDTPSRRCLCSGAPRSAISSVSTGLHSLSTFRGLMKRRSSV
# Cl transport mod = modulates chloride dependent transport by human KCC2; Q9H2X9; hit rate 2.2% among 190,000; B-score of Tl+ flux slope (higher = more flux/activation; lower = inhibition) at 10 µM; KCC2 cells, thallium flux FluoZin-2 fluorescence;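 active means thallium flux slope and its plate-corrected score both differing from the plate sample mean at a set confidence after two filtering rounds, in either direction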;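 further: slope of fluorescence scaled to starting intensity during 10 to 20 s after thallium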
# KCNQ1 pot = human KCNQ1 channel potentiation or activation. P51787. CHO-K1 KCNQ1, thallium flux FluxOR fluorescence; active compounds read high. B-score at 10 µM. hit rate 0.35% among 310,000;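 active means fluorescence ratio B-score, a plate-corrected score, at least three library SD, with initial intensity B-score within 5 SD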
#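 Material: CHO-K1 cells stably expressing KCNQ1. Medium: assay buffer for compound exposure, DMSO matched across wells. Reagent: K+/Tl+ depolarizing stimulus. Compound dosing: single-concentration screen. Times: 37 °C overnight plating, 90-min dark dye load, 20-min compound pretreatment. Technique: FluxOR Tl+ flux fluorescence.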
# KCNQ1 block val = human KCNQ1 channel inhibition, validation assay; inhibition, % at 10 µM; hit rate 93% among 1,600; shares compounds with KCNQ1 inh; KCNQ1 cell line, FluxOR thallium flux fluorescence;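 active means primary screen active, with duplicate mean exceeding buffer control mean plus 3 SD of buffer wells, cut at about 28% in these data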
# CHO KCNQ1 ctr = activity in parental CHO cells lacking KCNQ1. fluorescence ratio (Tl flux) at 10 µM. parental CHO-K1, FluxOR thallium flux fluorescence ratio; active compounds read low; zero means no signal rise above baseline. hit rate 21% among 1,600. shares compounds with KCNQ1 inh. AID 588366;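 active means mean of duplicate thallium-flux fluorescence ratios in parental host cells more than 5 SD below the buffer control mean, cut at about 0.38 in these data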;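 further: ratio is peak minus minimum fluorescence divided by baseline fluorescence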
# KCNQ1 ephys val = human KCNQ1 inhibition validated by electrophysiology; shares compounds with KCNQ1 inh; KCNQ1-CHO cells, automated patch clamp current; calls only at 10 µM; hit rate 20% among 490;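 active means KCNQ1 current drop exceeding 3 SD of negative control wells, seen in both duplicate runs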;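 further: steady state current during a 2 s step from -80 to +40 mV; negative values mean current inhibition and positive values mean potentiation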
# KCNQ2 spec = selectivity of KCNQ1 inhibitors: inhibition of rat KCNQ2 channel; shares compounds with KCNQ1 inh; KCNQ2 cells, FluxOR thallium flux fluorescence; inhibition, % at 10 µM; hit rate 71% among 1,600; AID 651746;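 active means mean percent inhibition of the KCNQ2 thallium signal more than 5 SD above the buffer-only control wells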;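 further: KCNQ2 expressed in CHO cells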
# KCNQ1-KCNE1 inh = human KCNQ1/KCNE1 inhibition in KCNQ1 specificity screen; shares compounds with KCNQ1 inh; KCNQ1/KCNE1 cells, FluxOR thallium flux fluorescence; inhibition, % at 10 µM; hit rate 77% among 1,600; AID 652147;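 active means mean percent inhibition of duplicate wells above the buffer-only control mean plus 3 SD of those controls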
# A number is an active result; i = inactive; nt = no result given; + = active, no number.
SMILES,hERG protect,KCNQ1 inh,KCNK9 block,KCNK3 block,Cl transport mod,KCNQ1 pot,KCNQ1 block val,CHO KCNQ1 ctr,KCNQ2 spec,KCNQ1-KCNE1 inh,others
CCOc1ccc(/C=N/NC(=O)c2ccc(Cn3cc([N+](=O)[O-])cn3)o2)cc1,i,i,i,i,i,i,nt,nt,nt,nt,
COC(=O)CCS(=O)(=O)c1nc(-c2ccccc2)cc(C(F)(F)F)n1,i,8,i,i,nt,i,26,i,80%,62%,
O=C(NCc1cccnc1)c1cccc(S(=O)(=O)Nc2cccc(Cl)c2)c1,nt,nt,nt,i,nt,nt,nt,nt,nt,nt,
Cc1ccc(S(=O)(=O)Nc2cc(-c3nn(C)c(=O)c4ccccc34)ccc2N2CCOCC2)cc1,i,i,i,i,nt,i,nt,nt,nt,nt,
Cc1ccc(Nc2nc3nonc3[nH]c2=O)cc1Cl,i,9,i,i,i,i,29.0,i,i,i,
O=C(COc1ccccc1)Nc1nnc(-c2ccc(F)cc2)o1,i,i,i,i,nt,i,nt,nt,nt,nt,
CN(CC(=O)Nc1cccc2ccccc12)C(=O)c1ccc(F)cc1F,nt,nt,nt,i,nt,nt,nt,nt,nt,nt,
C=CCNc1nc2ccccc2nc1NS(=O)(=O)c1ccc(Br)cc1,i,7,i,i,nt,i,70,i,59%,i,
O=C(COC(=O)c1ccccc1Cc1ccccc1)Nc1ccc(SC(F)F)cc1,i,7,i,i,i,i,86,i,128%,101%,
O=C(Nc1nc(-c2ccccc2)cs1)C1CCCCN1S(=O)(=O)c1ccc(Cl)cc1 (stereo not given),i,10,i,i,i,i,90,i,93%,131%,KCNQ1 ephys val=i
Cc1ccc(C(=O)N/C(=C\c2ccccc2)C(=O)OCc2ccccc2)cc1,i,i,i,i,i,i,nt,nt,nt,nt,
Cc1cccc(N2CCN(C(=O)c3ccc4c(c3)NC(=O)C(CSCc3cccc(F)c3)N4)CC2)c1C (stereo not given),i,i,i,nt,nt,i,nt,nt,nt,nt,
C=CCOC(=O)C1=C(C)NC(C)=C(C(=O)OCC=C)C1/C=C/c1ccccc1,i,12,i,-10.6,i,i,135.0,i,101.0%,126.5%,KCNQ1 ephys val=i
CC(=C\c1ccccc1)/C=C1/SC(=S)N(C(C(=O)O)C(C)C)C1=O (stereo not given),i,i,i,i,nt,i,nt,nt,nt,nt,
Cc1cc2c(NC(=O)Nc3ccc(C(C)(C)C)cc3)cccc2nn1,i,7,i,i,i,i,118,i,81%,68%,KCNQ1 ephys val=i
O=C(CSc1nnc2n1CCCN2C(=S)Nc1ccc(Cl)cc1)c1ccccc1,i,9,i,i,i,i,102.5,i,i,70.0%,KCNQ1 ephys val=i
CC1CC(C)CN(CC(=O)N2CCCc3c2c(=O)oc2ccc(OCc4ccccc4)cc32)C1 (stereo not given),i,9,i,i,nt,i,110,i,100%,151%,
Cc1ccc(NC(=S)Nc2ccc(OC(F)F)c(Cl)c2)cc1F,i,14,i,i,i,i,88,i,i,i,KCNQ1 ephys val=i
CC(C)c1ccc(S(=O)(=O)NCc2ccc3c(c2)OCO3)cc1,i,i,i,i,nt,i,nt,nt,nt,nt,
COc1cccc(C(CCc2cc(OC)c(OC)c(OC)c2)NC(C)=O)c1 (stereo not given),nt,nt,nt,i,nt,nt,nt,nt,nt,nt,
Cc1cc(C)c(C#N)c(N2CCN(C(=O)C3COc4ccccc4O3)CC2)n1 (stereo not given),nt,nt,nt,i,nt,nt,nt,nt,nt,nt,
CCOc1ccc(NC(=O)c2ccncc2)cc1,i,i,i,i,i,i,nt,nt,nt,nt,
Cc1ccc2c(c1)S(=O)(=O)c1ccc3ccccc3c1N2,nt,nt,nt,i,nt,nt,nt,nt,nt,nt,
COc1ccc(-c2c(C)nn(-c3ccccc3)c2N)cc1,i,i,i,i,nt,i,nt,nt,nt,nt,
C=CCNc1ncnc2c1[nH]c1ccc(Cl)cc12,i,7,i,i,i,i,84,i,i,i,
SMILES,hERG protect,KCNQ1 inh,KCNK9 block,KCNK3 block,Cl transport mod,KCNQ1 pot,KCNQ1 block val,CHO KCNQ1 ctr,KCNQ2 spec,KCNQ1-KCNE1 inh,others
O=Cc1ccc([B-](F)(F)F)s1,nt,nt,nt,i,nt,nt,nt,nt,nt,nt,
CC(C)C[C@@H](CN)NC(=O)c1nc[nH]c1C(=O)N[C@@H](CC(C)C)C(=O)CNC[C@H](C)NC(=O)c1nc[nH]c1C(=O)N[C@@H](CC(=O)O)C(=O)O,nt,nt,nt,i,nt,nt,nt,nt,nt,nt,
COc1cccc(C(=O)N2N=C(c3ccccc3)CC2(O)C(F)(F)F)c1 (stereo not given),i,i,i,i,i,i,nt,nt,nt,nt,
COc1ccc2nc(C)cc(NCc3ccc(F)cc3)c2c1,i,7,-6.9,i,nt,i,88,i,i,124%,KCNQ1 ephys val=i
Cc1ccc(CCNC(=O)C2CCC(CNc3c(N4CCC(C)CC4)c(=O)c3=O)CC2)cc1 (stereo not given),i,i,i,i,i,i,nt,nt,nt,nt,
C/C(O)=c1/ccc2cccc3nc(C)nc1c23,i,8,i,i,i,i,117.0,0.245,i,i,
Cc1noc(C)c1C(=O)Nc1sc(C)c(-c2ccccc2)c1C#N,i,9,i,i,i,i,107.0,i,80.7%,70.5%,KCNQ1 ephys val=i
COc1cccc(OC)c1C(=O)NC(=S)NNC(=O)[C@H]1C[C@@H]1c1ccccc1,i,i,i,i,i,i,nt,nt,nt,nt,
C=CCCC(=O)N1C[C@H]2CON(C)[C@H]2C[C@H]1c1cccc(Br)c1,nt,nt,nt,i,nt,nt,nt,nt,nt,nt,
Cc1ccc(NC(=O)C(NC2CCCc3ccccc32)c2ccccc2)cc1Cl (stereo not given),i,6,i,i,i,i,66.0,0.362,100.0%,99.0%,
Cc1noc(C)c1COC(=O)CCOc1ccccc1,i,i,i,i,i,i,nt,nt,nt,nt,
Cc1cc(Nc2ccccc2)nc2cc(O)ccc12,i,7,i,i,i,i,40,i,i,i,
Cc1sc(NC(=O)c2cc(-c3ccccc3)nc3ccccc23)c(C(N)=O)c1C,i,6,i,i,i,i,97,i,100%,140%,KCNQ1 ephys val=i
Cc1ccc(OCCCCn2cnc3ccccc32)cc1,i,i,i,i,i,i,nt,nt,nt,nt,
N/C(=N\S(=O)(=O)c1cc(C(F)(F)F)cc(C(F)(F)F)c1)c1ccc(Cl)cc1,i,7,i,i,i,i,i,i,i,i,
O=C(Nc1cccc(Cl)c1)N(CCCN1CCOCC1)Cc1ccccc1F,i,11,i,i,nt,i,78,i,106%,71%,
COc1nc(-c2ccccc2)cc(-c2ccc(OC)c(OC)c2)n1,i,7,i,i,i,i,119.0,i,110.3%,131.0%,KCNQ1 ephys val=i
O=C1C=C(c2ccccc2C(F)(F)F)C[C@@H](c2ccc3c(c2)OCO3)C1,nt,nt,nt,i,nt,nt,nt,nt,nt,nt,
